Reference: ChEMBL document CHEMBL1143239, “The synthesis of bivalent 2beta-carbomethoxy-3beta-(3,4-dichlorophenyl)-8-heterobicyclo[3.2.1]octanes as probes for proximal binding sites on the dopamine and serotonin transporters” (Bioorg Med Chem, 2008)

Tests used:
[1] = target: Sodium-dependent serotonin transporter (Homo sapiens, UniProt P31645); assay: Displacement of [3H]-citalopram from human SERT expressed in HEK293 cell membrane; assay type: cell membranes
How it was run: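 Competition binding on membranes of HEK-293 cells stably expressing SERT cDNA. [3H]citalopram fixed at 1 nM final, with a range of drug concentrations. Buffer Tris.HCl 50 mM, pH 7.4, NaCl 100 mM. Incubation 2 h at 0–4 °C, started by adding membranes. Rapid filtration through PEI-soaked GF/B filters, then scintillation counting. Nonspecific binding defined with 10 μM fluoxetine. IC50 reported as mean ± SEM of ≥3 experiments, each in triplicate.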

[2] = target: Sodium-dependent dopamine transporter (Homo sapiens, UniProt Q01959); assay: Displacement of [3H]WIN-35428 from human DAT expressed in transfected cell membrane; assay type: cell membranes
How it was run: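 Membranes from transfected cells stably expressing hDAT, labelled with [3H]WIN35,428 at 4 nM final, with serial drug dilutions made from DMSO stocks. Buffer Tris.HCl 50 mM, pH 7.4, NaCl 100 mM. Incubated 1 h at 22 °C. Filtered over 0.1% PEI-presoaked GF/B filters and counted. Nonspecific binding defined with 100 μM (-)-cocaine. IC50 reported as mean ± SEM of ≥3 experiments, each in triplicate.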

Sodium-dependent dopamine transporter, sequence (Q01959 whole entry): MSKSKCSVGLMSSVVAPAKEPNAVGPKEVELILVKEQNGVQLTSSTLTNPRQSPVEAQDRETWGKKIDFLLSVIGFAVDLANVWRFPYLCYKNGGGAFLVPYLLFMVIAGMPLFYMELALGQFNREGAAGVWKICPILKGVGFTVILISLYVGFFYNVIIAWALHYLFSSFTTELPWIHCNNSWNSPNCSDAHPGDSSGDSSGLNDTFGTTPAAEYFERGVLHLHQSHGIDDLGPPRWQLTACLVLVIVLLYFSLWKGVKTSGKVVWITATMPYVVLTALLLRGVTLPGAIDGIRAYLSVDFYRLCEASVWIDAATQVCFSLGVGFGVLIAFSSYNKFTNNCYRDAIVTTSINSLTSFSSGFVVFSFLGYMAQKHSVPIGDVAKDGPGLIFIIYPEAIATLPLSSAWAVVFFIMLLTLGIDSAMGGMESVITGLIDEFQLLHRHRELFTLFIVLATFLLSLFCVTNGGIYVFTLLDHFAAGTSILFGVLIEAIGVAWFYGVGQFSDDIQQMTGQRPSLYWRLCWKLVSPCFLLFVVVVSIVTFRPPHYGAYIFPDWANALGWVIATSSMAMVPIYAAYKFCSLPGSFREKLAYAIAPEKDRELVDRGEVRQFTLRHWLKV
Sodium-dependent serotonin transporter, sequence (P31645 whole entry): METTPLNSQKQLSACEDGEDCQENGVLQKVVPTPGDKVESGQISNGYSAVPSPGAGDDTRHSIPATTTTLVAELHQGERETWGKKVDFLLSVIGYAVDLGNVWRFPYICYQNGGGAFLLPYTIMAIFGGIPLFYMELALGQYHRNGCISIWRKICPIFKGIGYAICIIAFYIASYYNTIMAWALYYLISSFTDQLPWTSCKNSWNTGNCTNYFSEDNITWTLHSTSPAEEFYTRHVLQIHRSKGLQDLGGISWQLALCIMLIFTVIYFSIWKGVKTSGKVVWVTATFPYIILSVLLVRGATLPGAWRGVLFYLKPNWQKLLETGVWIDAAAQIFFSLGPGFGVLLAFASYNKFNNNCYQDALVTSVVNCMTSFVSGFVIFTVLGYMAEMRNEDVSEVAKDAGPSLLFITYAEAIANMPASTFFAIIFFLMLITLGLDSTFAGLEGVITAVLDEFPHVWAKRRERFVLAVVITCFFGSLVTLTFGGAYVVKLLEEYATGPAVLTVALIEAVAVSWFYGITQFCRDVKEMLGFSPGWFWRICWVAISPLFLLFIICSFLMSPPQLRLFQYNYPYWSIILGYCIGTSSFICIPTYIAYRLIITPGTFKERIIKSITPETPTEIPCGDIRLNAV

Work on `COC(=O)[C@@H]1C2CCC(C[C@@H]1c1ccc(Cl)c(Cl)c1)N2C` (stereo not given in full) yielded an IC50 [1] of 2.5 nM.
For `O=C(CCC(=O)OC[C@@H]1C2CCC(C[C@@H]1c1ccc(Cl)c(Cl)c1)S2)OC[C@@H]1C2CCC(C[C@@H]1c1ccc(Cl)c(Cl)c1)O2` (stereo not given in full), the IC50 [2] was 2960 nM and the IC50 [1] was 992 nM.
Work on `CCCCCCC(=O)OC[C@H]1[C@@H](c2ccc(Cl)c(Cl)c2)CC2CC[C@H]1N2C` yielded an IC50 [2] of 8 nM and an IC50 [1] of 53 nM.
For `CN1C2CC[C@@H]1[C@@H](COC(=O)CCC(=O)OC[C@@H]1C3CCC(C[C@@H]1c1ccc(Cl)c(Cl)c1)S3)[C@@H](c1ccc(Cl)c(Cl)c1)C2`, the IC50 [2] was 55 nM and the IC50 [1] was 593 nM.
Molecule `CN1C2CCC1[C@@H](COC(=O)CCCCCCCCC(=O)OC[C@@H]1C3CCC(C[C@@H]1c1ccc(Cl)c(Cl)c1)N3C)[C@@H](c1ccc(Cl)c(Cl)c1)C2` has an IC50 [2] of 31 nM and an IC50 [1] of 17 nM.
With `CN1C2CCC1[C@@H](COC(=O)CCCCCCCCCCC(=O)OC[C@@H]1C3CCC(C[C@@H]1c1ccc(Cl)c(Cl)c1)N3C)[C@@H](c1ccc(Cl)c(Cl)c1)C2` the IC50 [2] was 115 nM and the IC50 [1] was 140 nM.
Molecule `CN1C2CCC1[C@@H](COC(=O)CCCCCCC(=O)OC[C@@H]1C3CCC(C[C@@H]1c1ccc(Cl)c(Cl)c1)N3C)[C@@H](c1ccc(Cl)c(Cl)c1)C2` has an IC50 [2] of 11 nM and an IC50 [1] of 31 nM.
`CN1C2CCC1[C@@H](COC(=O)CCCCC(=O)OC[C@@H]1C3CCC(C[C@@H]1c1ccc(Cl)c(Cl)c1)N3C)[C@@H](c1ccc(Cl)c(Cl)c1)C2` gave an IC50 [2] of 28 nM and an IC50 [1] of 56 nM.
`COC(=O)[C@@H]1C2CCC(C[C@@H]1c1ccc(Cl)c(Cl)c1)S2` (stereo not given in full) gave an IC50 [2] of 2 nM and an IC50 [1] of 3 nM.
Molecule `CN1C2CCC1[C@@H](COC(=O)CCC(=O)OC[C@@H]1C3CCC(C[C@@H]1c1ccc(Cl)c(Cl)c1)N3C)[C@@H](c1ccc(Cl)c(Cl)c1)C2` has an IC50 [2] of 12 nM and an IC50 [1] of 106 nM.
For `O=C(CCC(=O)OC[C@@H]1C2CCC(C[C@@H]1c1ccc(Cl)c(Cl)c1)S2)OC[C@@H]1C2CCC(C[C@@H]1c1ccc(Cl)c(Cl)c1)S2`, the IC50 [2] was 1540 nM and the IC50 [1] was 2200 nM.
In the case of `COC(=O)[C@@H]1C2CCC(C[C@@H]1c1ccc(Cl)c(Cl)c1)O2` (stereo not given in full), the IC50 [2] is reported as 3.3 nM and the IC50 [1] is reported as 4.7 nM.
`CN1C2CC[C@@H]1[C@@H](COC(=O)CCC(=O)OC[C@H]1[C@@H](c3ccc(Cl)c(Cl)c3)CC3CC[C@H]1O3)[C@@H](c1ccc(Cl)c(Cl)c1)C2` showed an IC50 [2] of 67 nM and an IC50 [1] of 405 nM.
